Calls of active or inactive are those of the source. No cut-off for these calls is given here.
How the values were obtained:
[1] = Antiproliferative activity against human GM06114 cells assessed as cell growth at 10 uM incubated for 48 hrs by MTT assay relative to control; assay type: toxicity, cell-based; settings: read-out: Activity
Summary of the method: (§1)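 Cells in DMEM with 10 % FBS, 2 mM glutamine and pen-strep, 37 °C, 5 % CO₂, plated to reach 80–90 % confluence at endpoint. At 16 h, compounds were added from a 10 mM DMSO stock to 10 μM final. After 48 h, MTT (2 mg/mL in PBS) was added for 4 h, formazan dissolved in DMSO, and OD read at 570 nm. Results are % of solvent control; three runs, six replicates each, mean ± SD.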

A549 = assay: Antiproliferative activity against human A549 cells assessed as cell growth at 10 uM incubated for 48 hrs by MTT assay relative to control; assay type: functional; settings: read-out: Activity; summary of the method: as §1
HUVEC [2] = assay: Anti-angiogenetic activity in human HUVEC cells assessed as reduction in tube length at 10 uM incubated for 12 hrs by microscopy; assay type: functional, cell-based
Summary of the method: (§2)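 HUVEC seeded at 2 × 10⁴ cells/well onto gelled Matrigel (mixed 1:1 with EGM-2, set 30 min at 37 °C). Cells were exposed to test agents at 10 μM for 12 h with no stimulus; untreated wells served as control. Tube long axis and branching points were counted in 10 random fields per well at 10× (Angiogenesis Analyzer), giving mean tube length per well. Mean of at least three independent experiments.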

SK-MEL-28 = assay: Antiproliferative activity against human SK-MEL-28 cells assessed as cell growth at 10 uM incubated for 48 hrs by MTT assay relative to control; assay type: functional; settings: read-out: Activity; summary of the method: as §1
HUVEC [3] = assay: Anti-angiogenetic activity in human HUVEC cells assessed as reduction in tube branching at 10 uM incubated for 12 hrs by microscopy; assay type: functional, cell-based; summary of the method: as §2
MDA-MB-231 = assay: Antiproliferative activity against human MDA-MB-231 cells assessed as cell growth at 10 uM incubated for 48 hrs by MTT assay relative to control; assay type: functional; settings: read-out: Activity; summary of the method: as §1
SK-OV-3 = assay: Antiproliferative activity against human SK-OV-3 cells assessed as cell growth at 10 uM incubated for 48 hrs by MTT assay relative to control; assay type: functional; settings: read-out: Activity; summary of the method: as §1
[4] = Antiproliferative activity against human HUVEC cells assessed as cell growth at 10 uM incubated for 48 hrs by MTT assay relative to control; assay type: toxicity, cell-based; settings: read-out: Activity; summary of the method: as §1
HeLa = assay: Antiproliferative activity against human HeLa cells assessed as cell growth at 10 uM incubated for 48 hrs by MTT assay relative to control; assay type: functional; settings: read-out: Activity; summary of the method: as §1
SK-BR-3 = assay: Antiproliferative activity against human SK-BR-3 cells assessed as cell growth at 10 uM incubated for 48 hrs by MTT assay relative to control; assay type: functional; settings: read-out: Activity; summary of the method: as §1
MCF7 = assay: Antiproliferative activity against human MCF7 cells assessed as cell growth at 10 uM incubated for 48 hrs by MTT assay relative to control; assay type: functional; settings: read-out: Activity; summary of the method: as §1
HepG2 = assay: Antiproliferative activity against human HepG2 cells assessed as cell growth at 10 uM incubated for 48 hrs by MTT assay relative to control; assay type: functional; settings: read-out: Activity; summary of the method: as §1
HUVEC [5] = assay: Inhibition of cell migration in human HUVEC cells at 10 uM incubated for 24 hrs by wound healing assay; assay type: functional, cell-based
Summary of the method: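 Confluent HUVEC monolayers (2 × 10⁵/well, 24 h) were scratched with a p10 tip and treated at 10 μM with mitomycin C 10 μg/ml to block mitosis. Wounds were photographed at 0 and 24 h (4× phase contrast). Migration was taken as the change in distance covered by the wound edges. n = 3 independent experiments, mean ± SD.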

HUVEC [6] = assay: Anti-angiogenetic activity in human HUVEC cells assessed as number of tube branching points at 10 uM incubated for 12 hrs in presence of tumor secretome from human MIA PaCa-2 cell supernatant by microscopy (reference value: 17); assay type: functional
HUVEC [7] = assay: Effect on conformation of actin filament organization in human HUVEC cells at 10 uM treated for 24 hrs by immunofluorescence assay; assay type: functional, cell-based
Summary of the method: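 HUVEC were left untreated or treated 24 h at 10 μM final. Cells were then fixed on coverslips in 4 % paraformaldehyde, permeabilized with 0.2 % Triton X-100 and blocked with 20 % goat serum. F-actin was stained with FITC-phalloidin (5 µg/ml, 2 h, room temperature, dark) and nuclei with Hoechst 33342. Cells were imaged by confocal microscopy.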

[8] = Effect on intracellular calcium signaling in human HUVEC cells assessed as inhibition of calcium mobilization by measuring fluorescence intensity at 10 uM incubated for 1 hr by Fluo-4 a.m. cytofluorimetric assay relative to control; assay type: functional; parameters: scale not given: the % may be the effect or the level left
Summary of the method: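 Trypsinized HUVEC at 5 × 10⁵/ml were treated with compounds at 10 μM in PBS for 1 h at room temperature, washed, then loaded with 2.5 μM Fluo-4 AM (0.06 % DMSO final) for 45 min at 37 °C. Fluorescence was read by flow cytometry with a 530/30 filter. Ionomycin served as positive control and EDTA (added 15 min before) as negative control. n = 3, mean ± SD.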

HUVEC [9] = assay: Anti-angiogenetic activity in human HUVEC cells assessed as relative tube length at 10 uM incubated for 12 hrs in presence of tumor secretome from human MIA PaCa-2 cell supernatant by microscopy (reference value: 108); assay type: functional
HUVEC [10] = assay: Inhibition of cell invasion in human HUVEC cells assessed as number of cells at 10 uM incubated for 24 hrs by transwell assay; assay type: functional
Summary of the method: (§3)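 Transwell inserts with 8.0 pore size were coated with Matrigel 1:3 in serum-free medium. HUVEC (2 × 10⁴/insert) went in serum-free medium in the upper chamber, with treatments (10 μM) in growth medium below, for 24 h at 37 °C. Filters were fixed in 4 % paraformaldehyde then methanol and stained with 0.5 % crystal violet. Cells on the lower surface were counted in ten random fields at 10×. n = 3.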

HUVEC [11] = assay: Inhibition of cell invasion in human HUVEC cells at 10 uM incubated for 24 hrs by transwell assay; assay type: functional, cell-based; summary of the method: as §3
HUVEC [12] = assay: Anti-angiogenetic activity in human HUVEC cells assessed as relative tube length at 10 uM incubated for 12 hrs by microscopy; assay type: functional; summary of the method: as §2
HUVEC [13] = assay: Anti-angiogenetic activity in human HUVEC cells assessed as number of tube branching points at 10 uM incubated for 12 hrs by microscopy; assay type: functional; summary of the method: as §2

Row | SMILES | viability at 48 h, 10 µM [1] [%] | growth at 10 µM (A549) [%] | Activity (HUVEC [2]) | growth at 10 µM (SK-MEL-28) [%] | Activity (HUVEC [3]) | growth at 10 µM (MDA-MB-231) [%] | growth at 10 µM (SK-OV-3) [%] | viability at 48 h, 10 µM [4] [%] | growth at 10 µM (HeLa) [%] | growth at 10 µM (SK-BR-3) [%] | growth at 10 µM (MCF7) [%] | growth at 10 µM (HepG2) [%] | Activity (HUVEC [12]) | Activity (HUVEC [13]) | other results
1 | CCCC(O)Cn1nc(Nc2ccc(OC)cc2)c(C(=O)OCC)c1N (stereo not drawn) | 75 | 98 | Active | 120 | Active | 143 | 110 | 95 | 111 | 106 | 109 | 110 |  |  | 
2 | CCOC(=O)c1c(Nc2ccc(OC)cc2)nn(CC(O)c2ccccc2)c1N (stereo not drawn) | 70 | 100 |  | 134 |  | 147 | 102 | 99 | 111 | 115 | 98 | 115 |  |  | 
3 | CCCC(O)Cn1nc(Nc2cccc(Cl)c2)c(C(=O)OCC)c1N (stereo not drawn) | 82 | 85 | Active | 122 | Active | 168 | 118 | 97 | 100 | 113 | 95 | 90 |  |  | inhibition (HUVEC [5]): Active; Activity (HUVEC [6]): ~8; Activity (HUVEC [7]): Active; Activity [8]: 21%; Activity (HUVEC [9]): 55; Activity (HUVEC [10]): 491; inhibition (HUVEC [11]): Active
4 | CCCC(O)Cn1nc(Nc2ccc(C)cc2)c(C(=O)OCC)c1N (stereo not drawn) | 72 | 92 | Active | 137 | Active | 158 | 119 | 96 | 109 | 123 | 111 | 119 | <20 | <15 | 
5 | CCCC(O)Cn1nc(Nc2ccc(Cl)c(Cl)c2)c(C(=O)OCC)c1N (stereo not drawn) | 87 | 94 | Active | 137 | Active | 176 | 116 | 93 | 119 | 127 | 107 | 116 |  |  | 
6 | CCOC(=O)c1c(Nc2ccc(Cl)c(Cl)c2)nn(CC(O)c2ccccc2)c1N (stereo not drawn) | 77 | 70 |  | 135 |  | 144 | 111 | 93 | 74 | 111 | 88 | 100 |  |  | 
7 | CCCC(O)Cn1nc(Nc2cccc3ccccc23)c(C(=O)OCC)c1N (stereo not drawn) | 104 | 86 |  | 103 |  | 106 | 108 | 94 | 82 | 110 | 109 | 104 | <20 | <15 | 
8 | CCOC(=O)c1c(Nc2cccc(Cl)c2)nn(CC(O)c2ccccc2)c1N (stereo not drawn) | 65 | 88 | Active | 144 | Active | 135 | 100 | 93 | 113 | 120 | 101 | 113 |  |  | 
9 | CCOC(=O)c1c(Nc2cccc3ccccc23)nn(CC(O)c2ccccc2)c1N (stereo not drawn) | 81 | 88 | Active | 141 | Active | 149 | 116 | 98 | 104 | 118 | 97 | 118 | <20 | <15 | 
10 | CCCC(O)Cn1nc(Nc2cccc(C(F)(F)F)c2)c(C(=O)OCC)c1N (stereo not drawn) | 71 | 66 |  | 113 |  | 109 | 102 | 100 | 77 | 118 | 80 | 69 |  |  | 
11 | CCCC(O)Cn1nc(Nc2ccccc2Cl)c(C(=O)OCC)c1N (stereo not drawn) | 85 | 106 |  | 132 |  | 107 | 102 | 95 | 116 | 121 | 110 | 119 |  |  | 
12 | CCOC(=O)c1c(Nc2cccc(C(F)(F)F)c2)nn(CC(O)c2ccccc2)c1N (stereo not drawn) | 80 | 88 |  | 124 |  | 162 | 108 | 92 | 107 | 122 | 99 | 131 |  |  | 
13 | CCOC(=O)c1c(Nc2ccc(C)cc2)nn(CC(O)c2ccccc2)c1N (stereo not drawn) |  |  |  |  |  |  |  |  |  |  |  |  | 48 | 17 | 
14 | CCOC(=O)c1c(Nc2ccccc2Cl)nn(CC(O)c2ccccc2)c1N (stereo not drawn) | 63 | 72 |  | 136 |  | 115 | 100 | 93 | 98 | 117 | 112 | 111 |  |  | 
15 | CCCC(O)Cn1ncc(C(=O)OCC)c1NC(=O)Nc1cccc(C(F)(F)F)c1 (stereo not drawn) |  |  |  |  |  |  |  |  |  |  |  |  | 21 | 19 | Activity (HUVEC [7]): Active; Activity [8]: 20%; Activity (HUVEC [10]): 383
16 | CCCC(O)Cn1nc(Nc2ccccc2)c(C(=O)OCC)c1N (stereo not drawn) | 112 | 115 | Active | 97 | Active | 103 | 104 | 100 | 97 | 107 | 110 | 106 | <20 | <15 | inhibition (HUVEC [5]): Active; Activity (HUVEC [6]): ~8; Activity (HUVEC [7]): Active; Activity [8]: 23%; Activity (HUVEC [9]): 55; Activity (HUVEC [10]): 364; inhibition (HUVEC [11]): Active
